Screening data deposited in PubChem BioAssay by several laboratories.
GRIN3A LBD mod: NR3A (human) ligand-binding domain modulation; AID 1259313; Tm shift relative to glycine control, % at 25 µM; actives 2.5% (n = 340,000); NR3A LBD differential scanning fluorimetry, Tm shift; 0% = protein alone, 100% = glycine-bound protein;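 active means melting temperature shift of at least 10% of the positive control shift, at one fixed dose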
T cruzi inh: blocks replication of Trypanosoma cruzi; T. cruzi beta-gal in NIH3T3, luminescence, 90 h; inhibition, % (concentration not given with the values); actives 1.4% (n = 300,000); AID 1885;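 active means mean inhibition across valid replicates above about 55%, limit read from the data; inconclusive means mean below that limit but half or more replicates reach it; inactive means mean below it, under half of replicates reach it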;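 further: signal also drops with host cell toxicity which is not excluded here; higher percent means less beta-gal luminescence so fewer parasites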
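System: mouse NIH/3T3 fibroblasts infected with β-gal-expressing T. cruzi Tulahuen C4 / Input: NIH/3T3 cells, 5,000 per well / Buffer or medium: Low-serum DMEM with 2% FBS / Probe or stimulus: 5000 reporter trypomastigotes per well / Schedule: ≥90 h infection period, 3 h prior cell attachment / Measured by: GalScreen luminescence, 60 min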
PREPL inh: inhibitors of human prolyl oligopeptidase-like enzyme PREPL | actives 0.68% (n = 320,000) | Q4J6C6 | inhibition, % at 5.96 µM | recombinant PREPL, fluorescence polarization activity-based probe; in the data active means inhibition above about 43%
Target sequence (Q4J6C6 whole entry, looked up): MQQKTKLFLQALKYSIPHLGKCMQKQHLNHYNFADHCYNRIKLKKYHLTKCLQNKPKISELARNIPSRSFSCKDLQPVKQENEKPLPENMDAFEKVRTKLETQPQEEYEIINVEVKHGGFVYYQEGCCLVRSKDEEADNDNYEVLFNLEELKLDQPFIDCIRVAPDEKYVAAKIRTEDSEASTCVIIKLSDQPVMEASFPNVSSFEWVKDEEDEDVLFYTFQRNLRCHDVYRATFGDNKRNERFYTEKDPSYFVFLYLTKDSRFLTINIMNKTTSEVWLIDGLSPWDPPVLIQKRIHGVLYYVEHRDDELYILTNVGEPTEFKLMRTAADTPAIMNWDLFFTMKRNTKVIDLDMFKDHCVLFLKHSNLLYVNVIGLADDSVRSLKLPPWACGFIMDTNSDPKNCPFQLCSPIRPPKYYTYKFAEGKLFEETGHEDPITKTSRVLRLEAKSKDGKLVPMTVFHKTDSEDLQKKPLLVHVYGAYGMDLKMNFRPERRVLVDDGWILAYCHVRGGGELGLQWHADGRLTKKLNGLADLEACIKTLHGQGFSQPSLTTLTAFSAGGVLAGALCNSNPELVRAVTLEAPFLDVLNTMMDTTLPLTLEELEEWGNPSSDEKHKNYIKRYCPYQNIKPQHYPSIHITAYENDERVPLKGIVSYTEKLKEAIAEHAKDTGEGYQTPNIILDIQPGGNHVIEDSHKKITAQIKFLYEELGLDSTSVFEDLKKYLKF
CHOP inh: CHOP inhibition in unfolded protein response; CHO-K1 CHOP-promoter luciferase, tunicamycin-induced, 15-18 h; actives 3.8% (n = 220,000); AID 2732; inhibition, % at 10 µM;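 active means compounds that reduced the stress-induced luciferase reporter signal by more than about 70% of percent inhibition, limit read from the data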
CSC inhib: cancer stem cell inhibition; cancer stem cell-like cells viability, luminescence; inhibition, % at 7.5 µM; actives 1.1% (n = 300,000); AID 2717; in the data active means inhibition above about 75%; inconclusive means no clear call, values can overlap the other calls; tested in HMLE shEcad cells
Beta cell apopt: blocks beta cell apoptosis; INS-1E cytokine-induced death, ATP luminescence, 48 h; percent of positive-control rescue, neutral wells zero; protection from apoptosis, % (no concentration beside the values); actives 0.8% (n = 300,000); AID 435005;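 active means Every replicate reaches about 75%, or at least half do and their mean reaches it too, limit read from the data; inconclusive means At least half of replicates reach the limit but their mean does not; inactive means Under half of replicates reach the limit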;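 further: higher means more ATP so stronger rescue from cytokine killing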
Of the large screens only hits and unclear results are named; the others gave an inactive call. Only some compounds are listed: those with a hit (about 6.7% of all), similar ones and a draw of the others.

COc1ccc(CN2CCCC(CO)(Cc3ccc(F)cc3)C2)cc1C (centres undefined)	T cruzi inh 57.8 (no result: CHOP inh, Beta cell apopt)
CCOC(=O)N1CCN(C(=O)CCN2C(=O)/C(=C\c3cccc(OC)c3)SC2=S)CC1	none (no result: CHOP inh, CSC inhib)
CN1CCN(S(=O)(=O)c2ccc(NS(=O)(=O)c3ccccc3)cc2)CC1	none (no result: CHOP inh)
COc1cc(C(=O)NCC(=O)OCCN2C(=O)c3ccccc3C2=O)cc(OC)c1OC	none (no result: CSC inhib)
CCCCCCc1cc2cc(S(=O)(=O)c3ccc(Cl)cc3)c(=O)oc2cc1O	GRIN3A LBD mod 106, CSC inhib 87
COc1ccc2c(c1)cc(C)c1nnc(SCC(=O)N(C)c3nc(-c4ccccc4)cs3)n12	CHOP inh 94.0
O=C(N/N=C/c1ccncc1)c1sc2ccccc2c1Cl	GRIN3A LBD mod 13 (no result: CHOP inh)
O=C(O)c1ccc(Cl)c(S(=O)(=O)Nc2ccccc2C(=O)Nc2ccc(Cl)cc2)c1	GRIN3A LBD mod 29.4 (no result: CHOP inh)
CC(=O)Nc1ccc2c(c1)Cc1cc(N3C(=O)C=CC3=O)ccc1-2	GRIN3A LBD mod 24 (no result: T cruzi inh, PREPL inh, CHOP inh, CSC inhib, Beta cell apopt)
COc1cccc(CNCCc2c[nH]c3ccccc23)c1OCc1ccc(F)cc1	none
O=C(Nc1ccccc1)c1ccc(-c2ccc(F)cc2)s1	GRIN3A LBD mod 21.6
Cc1ccc2nc3sc(C(=O)NCc4ccco4)c(N)c3cc2c1	none
Cc1cccc(N2CC(C(=O)Nc3nccs3)CC2=O)c1C (centres undefined)	none (no result: CHOP inh, Beta cell apopt)
CC(c1ccco1)N(C(=O)C12CC3CC(CC(C)(C3)C1)C2)c1ccccn1 (centres undefined)	CHOP inh 87 (no result: Beta cell apopt)
CC(O)CNc1nc2ccccc2n1CC(=O)NC12CC3CC(CC(C3)C1)C2 (centres undefined)	none
O=C(/C=C/c1ccccc1O)c1ccco1	GRIN3A LBD mod 23 (no result: CHOP inh)
O=C(COC(=O)CCN1C(=O)/C(=C\C=C\c2ccccc2)SC1=S)Nc1ccc(Br)cc1	GRIN3A LBD mod 10.1, CHOP inh 72.3
Cc1cccc2c(N=Nc3ccc(S(=O)(=O)Nc4ccc(Cl)cc4)cc3[N+](=O)[O-])c(O)[nH]c12	none
Cc1ccc2c(c1)-c1cc(C)ccc1C2=O	none (no result: T cruzi inh, PREPL inh, CHOP inh, CSC inhib, Beta cell apopt)
COc1ccc(S(=O)(=O)N2CCSC2C)cc1C (centres undefined)	none (no result: PREPL inh, CHOP inh, CSC inhib, Beta cell apopt)
COc1ccc(N2CCN(C(=O)c3ccc(COc4ccc([N+](=O)[O-])cc4)o3)CC2)cc1	none (no result: PREPL inh, CHOP inh, CSC inhib, Beta cell apopt)
O=Nc1c(O)n(Cc2c(Cl)cccc2Cl)c2ccccc12	CHOP inh 90.6
Cc1sc2ncnc(NCC3COc4ccccc4O3)c2c1C (centres undefined)	CHOP inh 76.1, Beta cell apopt 130.4
NC(=O)c1nn(CC(=O)Nc2cccc(S(=O)(=O)N3CCCC3)c2)c(=O)c2ccccc12	none (no result: T cruzi inh, CHOP inh)
Cc1cccc(Nc2nc(OCC#N)nc(N(C)C)n2)c1	none (no result: CHOP inh, Beta cell apopt)
Cc1ccc(S(=O)(=O)CCC(=O)c2cccc([N+](=O)[O-])c2)cc1	T cruzi inh 58.0 (no result: CHOP inh)
CCC(C)OC(=O)C[N+](C)(C)CCOC1CC2CCC1(C)C2(C)C (centres undefined)	T cruzi inh 64
COc1ccc(-c2ccnc3nc(N4CCN(c5ccccc5)CC4)nn23)cc1	CHOP inh 72
COc1ccccc1NC(=O)Cc1csc(NC(=S)Nc2ccccc2)n1	GRIN3A LBD mod 11.2
CCCCCCCCCc1nc2sc3c(c2c(=O)n1NC(=O)c1ccc([N+](=O)[O-])cc1)CC(C)(C)OC3	GRIN3A LBD mod 23.8
CC1CC(C)CN(C(=O)c2nn(C)c3c2CS(=O)(=O)c2ccccc2-3)C1 (centres undefined)	none (no result: CHOP inh)
CC1OC(OC2C(OC3C(O[C@H]4CC[C@]5(C)C6C=C[C@]78OC[C@@]9(CC[C@@H](C)[C@H](C)C97)[C@H](O)C[C@@]8(C)[C@]6(C)CC[C@H]5C4(C)C)OC(C)C(O)C3O)OC(CO)C(O)C2O)C(O)C(O)C1O (some centres undefined)	CHOP inh 100.7 (no result: GRIN3A LBD mod, PREPL inh, CSC inhib, Beta cell apopt)
C=CCNC(=O)Cn1c(=O)c2c(ncn2CCC(C)C)n(Cc2ccccc2)c1=O	none (no result: CHOP inh, Beta cell apopt)
CCN1C(=O)/C(=C2\SC(=S)N(CC3CCCO3)C2=O)c2ccccc21 (centres undefined)	none (no result: GRIN3A LBD mod, T cruzi inh, PREPL inh, CSC inhib, Beta cell apopt)
Cc1ccc(/C=N/NC(=O)c2nnn(-c3nonc3N)c2CSc2ccc(Cl)cc2)cc1	GRIN3A LBD mod 26
O=C(Nc1nc(-c2ccccc2)cs1)c1ccccc1NS(=O)(=O)c1ccc(F)cc1	GRIN3A LBD mod 31.6, CSC inhib 121.2, Beta cell apopt 90.0
Cc1c([N+](=O)[O-])cc(C(=O)Nc2ccc(Cc3ccncc3)cc2)cc1[N+](=O)[O-]	T cruzi inh 59, CHOP inh 77
Cc1ccn2c(NCc3ccccc3)c(-c3cccc(SC4CCCCC4)c3)nc2c1	CSC inhib 99 (no result: T cruzi inh, CHOP inh)
O=C(NC1CCCCC1)C(c1cccnc1)N(CCc1ccccc1)C(=O)Cc1cccs1 (centres undefined)	none
Cc1ccc(Cl)cc1N1CCN(Cc2nc3c(c(=O)[nH]c(=O)n3C)n2Cc2ccccc2F)CC1	CSC inhib 117.8 (no result: CHOP inh)
C/C(=N/O)c1cc(C(C)(C)C)c(O)c(C(C)(C)C)c1	CHOP inh 86.2
Cc1ccc(/C(N)=N/OC(=O)c2cccc(F)c2)cc1	none
COc1ccccc1CN1CC(C(=O)N2CCC(C(=O)c3ccccc3)CC2)CCC1=O (centres undefined)	none (no result: CHOP inh)
COC(=O)c1ccc(COc2ccc(/C=N/NC(N)=S)cc2)o1	T cruzi inh 54.8
O=C(CC1SC(=O)N(c2ccccc2)C1=O)Nc1ccc(Br)cc1 (centres undefined)	GRIN3A LBD mod 30
O=[N+]([O-])c1ccc2[nH]c(O)c(N=NC3CCS(=O)(=O)C3)c2c1 (centres undefined)	none
CN(Cc1ccccc1)CC(O)COc1ccc(CNCCc2cccnc2)cc1 (centres undefined)	none
O=C(Nc1ccc(Cl)cc1)C1C2CCC3C(CCC21)C3(Cl)Cl (centres undefined)	CHOP inh 71.6 (no result: T cruzi inh, PREPL inh, CSC inhib, Beta cell apopt)
Cc1ccccc1-c1nnc(SCC(=O)Nc2cccnc2Cl)o1	none (no result: T cruzi inh, CHOP inh)
CC(C)(C)c1ccccc1OCCOCCN1CCCCCC1	T cruzi inh 56.3
CCN1C(=O)[C@H]2[C@@H](c3ccc(-c4ccc(Cl)c(Cl)c4)c(OC)c3)N[C@@](C)(C(=O)OC)[C@H]2C1=O	none (no result: CHOP inh)
COc1ccc(OCC(=O)N/N=C2\CCCCc3ccccc32)cc1	none
Cc1cc(C)c(-c2csc(NC(=O)C3=NN(c4ccccc4)C(=O)CC3)n2)c(C)c1	none
Cc1ccc(SCc2c(C(=O)N/N=C/c3ccncc3)nnn2-c2nonc2N)cc1	none (no result: CHOP inh)
OCc1cccc(Nc2ncnc3sc4c(c23)CCCCC4)c1	none (no result: CHOP inh)
CC(C)=CC(=O)Nc1nc2ccc([N+](=O)[O-])cc2s1	none (no result: PREPL inh, CSC inhib, Beta cell apopt)
CC(=O)NNc1cc(C)nc(N)n1	none
Cc1ccc(NC(=O)CSc2nnc(-c3ccncc3)o2)cc1C	none
COC(=O)[C@H](CCSC)NC(=O)Nc1cc(C)ccc1C	none
CCCc1cc(=O)[nH]c(Nc2ccc3c(c2)OCCO3)n1	none
Cc1ccnc(SCC(=O)c2ccc(Br)cc2)c1C#N	T cruzi inh 74 (no result: CSC inhib)
Cc1cccc(C)c1NC(=O)N1CCC(C(=O)c2ccc(F)cc2)CC1	none (no result: CHOP inh)
